Measurements from ChEMBL document CHEMBL4825680, “Structure-based discovery of potent and selective small-molecule inhibitors targeting signal transducer and activator of transcription 3 (STAT3)” (Eur J Med Chem, 2021).
Activity calls are given as the source filed them. The rule behind the calls is not given here.

How the values were obtained:
HCC70 [1] = assay: Inhibition of cell migration in human HCC70 cells incubated for 12 to 96 hrs by wound healing assay; format: functional, cell-based; settings: dose 0.3-3 µM, time 12-96 hrs
Method in brief: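 Confluent monolayer (0.8–1.2×10^6 cells/well) scratched with a pipette tip, then treated with 0–3 µM compound until vehicle cells filled the gap. Imaged by microscope after about 12–96 h. Triplicate.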

[2] = Induction of apoptosis in human MDA231-LM2-4175 cells assessed as viable cells at 3 uM after 48 hrs by Annexin-V-FITC/propidium iodide staining based flow cytometric analysis (reference value: 94.4%); format: functional; settings: read-out: Activity
[3] = biological target: T1, Signal transducer and activator of transcription 5A (Homo sapiens) (UniProt P42229); assay: Inhibition of STAT5 phosphorylation at Y694 residue in human HCC70 cells at 0.3 to 3 uM after 3 hrs by Western blotting analysis; format: cell-based; settings: dose 0.3-3 µM
T1 sequence (whole entry): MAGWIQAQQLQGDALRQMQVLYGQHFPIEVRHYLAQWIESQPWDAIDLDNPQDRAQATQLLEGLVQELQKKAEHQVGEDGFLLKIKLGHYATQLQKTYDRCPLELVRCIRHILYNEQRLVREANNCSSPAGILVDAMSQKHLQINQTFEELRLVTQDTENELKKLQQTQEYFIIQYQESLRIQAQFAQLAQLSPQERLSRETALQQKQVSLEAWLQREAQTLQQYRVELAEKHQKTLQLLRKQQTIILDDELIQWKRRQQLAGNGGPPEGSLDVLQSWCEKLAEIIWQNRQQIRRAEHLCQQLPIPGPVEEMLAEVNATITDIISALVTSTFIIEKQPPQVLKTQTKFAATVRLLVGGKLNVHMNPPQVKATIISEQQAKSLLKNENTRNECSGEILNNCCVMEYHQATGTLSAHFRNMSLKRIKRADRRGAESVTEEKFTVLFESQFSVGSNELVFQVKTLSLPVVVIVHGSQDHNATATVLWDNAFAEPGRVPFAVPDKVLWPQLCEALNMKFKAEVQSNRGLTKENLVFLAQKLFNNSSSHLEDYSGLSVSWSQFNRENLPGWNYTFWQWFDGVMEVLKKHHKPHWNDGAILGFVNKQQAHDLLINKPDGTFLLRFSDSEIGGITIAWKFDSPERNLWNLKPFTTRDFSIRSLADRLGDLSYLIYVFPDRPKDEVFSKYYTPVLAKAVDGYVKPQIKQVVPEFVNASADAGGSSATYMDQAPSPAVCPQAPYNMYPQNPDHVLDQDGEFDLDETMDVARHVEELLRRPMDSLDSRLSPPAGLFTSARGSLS

[4] = biological target: T2, Signal transducer and activator of transcription 1-alpha/beta (Homo sapiens) (UniProt P42224); assay: Inhibition of STAT1 phosphorylation at Y701 residue in human HCC70 cells at 0.3 to 3 uM after 3 hrs by Western blotting analysis; format: cell-based; settings: dose 0.3-3 µM
T2 sequence (whole entry): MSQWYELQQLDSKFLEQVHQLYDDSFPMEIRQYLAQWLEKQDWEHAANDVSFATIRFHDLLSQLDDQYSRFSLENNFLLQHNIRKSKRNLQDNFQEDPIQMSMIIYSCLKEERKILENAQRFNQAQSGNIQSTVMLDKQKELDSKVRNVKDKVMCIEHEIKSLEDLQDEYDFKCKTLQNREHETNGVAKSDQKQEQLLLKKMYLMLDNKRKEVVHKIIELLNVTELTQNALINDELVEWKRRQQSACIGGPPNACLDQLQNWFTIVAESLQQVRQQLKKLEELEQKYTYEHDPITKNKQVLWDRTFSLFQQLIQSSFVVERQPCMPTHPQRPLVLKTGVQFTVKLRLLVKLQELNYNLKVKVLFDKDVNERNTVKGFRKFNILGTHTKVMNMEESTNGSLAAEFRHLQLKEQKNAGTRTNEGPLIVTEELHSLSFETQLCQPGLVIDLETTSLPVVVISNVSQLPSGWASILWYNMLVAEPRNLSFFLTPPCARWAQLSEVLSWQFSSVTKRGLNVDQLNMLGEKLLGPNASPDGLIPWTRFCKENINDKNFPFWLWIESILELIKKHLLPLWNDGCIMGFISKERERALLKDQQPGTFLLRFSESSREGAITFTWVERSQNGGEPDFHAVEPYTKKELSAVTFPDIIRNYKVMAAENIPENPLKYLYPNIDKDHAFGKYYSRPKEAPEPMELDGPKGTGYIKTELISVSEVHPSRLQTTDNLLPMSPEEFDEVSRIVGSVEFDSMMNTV

MDA231-LM2-4175 = assay: Induction of apoptosis in human MDA231-LM2-4175 cells assessed as increase in PARP cleavage at 1 uM after 48 hrs by Western blot analysis; format: functional, cell-based
Method in brief: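 Breast cancer cells given vehicle (0.1% DMSO) or compound, then lysed in RIPA buffer with PMSF and phosphatase inhibitors. BCA-quantified lysate (20–50 µg) run on 8 or 12% SDS-PAGE and transferred to PVDF. Blocked in 5% BSA, probed overnight at 4 °C for PARP and cleaved caspase-7, HRP secondary, ECL detection. β-actin as loading control.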

[5] = biological target: Signal transducer and activator of transcription 3 (Homo sapiens, UniProt P40763); assay: Inhibition of STAT3 in human MDA231-LM2-4175 cells assessed as downregulation of Bcl-xL expression at 0.3 to 3 uM after 24 hrs by western blot analysis; format: cell-based; settings: dose 0.3-3 µM
Method in brief: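 TNBC cells given vehicle (0.1% DMSO) or graded compound levels for 24 h, lysed in RIPA with PMSF and phosphatase inhibitors. BCA-quantified lysate (20–50 µg) run on SDS-PAGE, transferred to PVDF, blocked in 5% BSA. Probed overnight at 4 °C for Bcl-xL, Mcl-1 and c-Myc, with β-actin. HRP secondary, ECL detection. Three independent experiments.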

HCC70 [6] = assay: Effect on total STAT3 level in human HCC70 cells at 0.3 to 3 uM measured after 3 hrs by Western blot analysis; format: functional, cell-based; settings: dose 0.3-3 µM
Method in brief: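 Breast cancer cells were treated with vehicle (0.1% DMSO) or compound, then lysed in RIPA with PMSF and phosphatase inhibitors. 20–50 μg protein was run on 8 or 12% SDS-PAGE, blotted to PVDF, blocked in 5% BSA, probed with primary antibodies overnight at 4 °C, then HRP secondaries, with ECL detection.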

[7] = Induction of apoptosis in human MDA231-LM2-4175 cells assessed as viable cells at 1 uM after 48 hrs by Annexin-V-FITC/propidium iodide staining based flow cytometric analysis (reference value: 94.4%); format: functional; settings: read-out: Activity
[8] = Antitumor activity against patient-derived breast cancer cells xenografted in NOD/SCID mouse assessed as tumor growth inhibition at 15 mg/kg, ip administered once daily for 20 days; settings: Homo sapiens, Breast cancer cell line, 480 h, read-out: TGI
[9] = AUC(0 to last) in Sprague-Dawley rat at 10 mg/kg, po measured up to 24 hrs by LC-MS/MS analysis; format: ADME, organism-based; set-up: route oral, dose 10 mg/kg, time <=24; settings: in vivo
Method in brief: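 Male SD rats given a single oral dose of 10 mg/kg in DMSO/0.5% HPMC (5/95, v/v). Blood was drawn at 0.25, 0.5, 1, 2, 4, 8 and 24 h, and plasma was analysed by LC-MS/MS on a BEH phenyl column with a formic acid water/acetonitrile mobile phase.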

Chain of Signal transducer and activator of transcription 3 (P40763 whole entry): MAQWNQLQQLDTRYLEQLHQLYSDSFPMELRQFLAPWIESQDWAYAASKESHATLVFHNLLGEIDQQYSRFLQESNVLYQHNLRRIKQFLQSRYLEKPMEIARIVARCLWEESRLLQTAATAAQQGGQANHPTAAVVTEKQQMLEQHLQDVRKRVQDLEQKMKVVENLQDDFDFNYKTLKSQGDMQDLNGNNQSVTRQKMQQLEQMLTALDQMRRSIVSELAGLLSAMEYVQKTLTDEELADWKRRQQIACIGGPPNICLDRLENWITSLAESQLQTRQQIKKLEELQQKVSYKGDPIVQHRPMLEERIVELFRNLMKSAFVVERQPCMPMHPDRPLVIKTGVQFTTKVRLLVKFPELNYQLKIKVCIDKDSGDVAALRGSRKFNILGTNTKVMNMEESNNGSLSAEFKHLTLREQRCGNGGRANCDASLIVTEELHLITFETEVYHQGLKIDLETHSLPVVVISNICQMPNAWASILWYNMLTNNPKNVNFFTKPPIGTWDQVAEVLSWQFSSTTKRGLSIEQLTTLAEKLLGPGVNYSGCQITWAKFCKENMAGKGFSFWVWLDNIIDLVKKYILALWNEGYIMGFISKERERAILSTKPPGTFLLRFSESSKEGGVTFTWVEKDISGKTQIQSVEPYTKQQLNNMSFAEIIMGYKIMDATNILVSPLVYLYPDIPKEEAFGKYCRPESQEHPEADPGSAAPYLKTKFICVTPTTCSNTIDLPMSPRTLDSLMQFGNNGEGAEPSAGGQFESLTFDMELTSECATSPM

SMILES: O=C(Cc1c(-c2ccccc2)nc2ccccn12)Nc1ccc2c(c1)S(=O)(=O)C=C2
- inhibition (HCC70 [1]): Dose-Dependent Effect
- viability at 3 µM [2]: 83.4%
- inhibition [3]: inactive
- inhibition [4]: inactive
- Activity (MDA231-LM2-4175): Active
- inhibition [5]: Active
- Activity (HCC70 [6]): inactive
- viability at 1 µM [7]: 88.7%
- inhibition in vivo at 15 mg/kg [8]: 68.9%
- AUC(0-t) at 24 h [9]: 54.6 ng·h/mL
